# Measured values reported in ChEMBL document CHEMBL5608238, “Discovery of Thiophene Derivatives as Potent, Orally Bioavailable, and Blood-Brain Barrier-Permeable Ebola Virus Entry Inhibitors” (J Med Chem, 2024).
# Columns and labels:
# Ebolavirus [1] = assay: Antiviral activity against EBOV infected in HeLa cells; format: functional, organism-based; conditions: Orthoebolavirus
# Ebolavirus [2] = assay: Antiviral activity against EBOV-GP pseudotyped virus infected in Vero E6 cells preincubated with cells for 1 hr followed by viral addition and measured after 24 hrs by Steady-Glo microplate luminometer analysis; format: functional, organism-based; conditions: Orthoebolavirus, Vero C1008
# Procedure, shortened: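 VeroE6 cells (2 × 10⁴/well) were treated with compound at 10 nM–10 μM for 1 h at 37 °C, then infected with 5000 TCID of EBOV Mayinga GP-pseudotyped rVSVΔG-luciferase. Luciferase was read by Steady-Glo after 24 h.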
# [3] = Selectivity index, ratio of CC50 for african green monkey Vero E6 cells to EC50 for EBOV-GP pseudotyped virus infected in Vero E6 cells; format: toxicity, cell-based; conditions: read-out: Ratio CC50/EC50
# [4] = Selectivity index, ratio of CC50 for african green monkey Vero E6 cells to EC50 for wild type Zaire EBOV Mayinga 1976 infected in Vero E6 cells; format: toxicity, cell-based; conditions: read-out: Ratio CC50/EC50
# Ebolavirus [5] = assay: Antiviral activity against EBOV Kikwit infected in HeLa cells; format: functional, organism-based; conditions: Orthoebolavirus
# [6] = Cytotoxicity against african green monkey Vero E6 cells; format: toxicity, cell-based, Vero C1008; conditions: chlorocebus sabaeus
# [7] = Selectivity index, ratio of CC50 for african green monkey Vero E6 cells to EC50 for EBOV infected in Vero E6 cells; format: toxicity, cell-based; conditions: read-out: Ratio CC50/EC50
# Ebolavirus [8] = assay: Antiviral activity against EBOV Zaire Kikwit infected in Huh-7 cells incubated for 48 to 72 hrs; format: functional, organism-based; conditions: Orthoebolavirus
# Ebolavirus [9] = assay: Antiviral activity against eGFP-EBOV infected in Vero E6 cells incubated for 48 hrs by spectrofluorometer assay; format: functional, organism-based; conditions: Orthoebolavirus, Vero C1008, 48 h
# [10] = AUClast in BALB/c mouse plasma at 10 mg/kg, ip measured upto 24 hrs by LC-MS/MS analysis; format: ADME, organism-based; conditions: in vivo
# Procedure, shortened: (§1)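 Male BALB/c mice (8–12 weeks, 20–35 g) were given a single dose of test compound solution, either 10 mg/kg i.p. or 50 mg/kg p.o., at 10 mL/kg. Blood and then brain were taken from three mice per time point up to 24 h postdose. Plasma and brain levels were measured by LC–MS/MS, and parameters came from noncompartmental analysis.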
# [11] = AUClast in BALB/c mouse plasma at 50 mg/kg, po measured upto 24 hrs by LC-MS/MS analysis; format: ADME, organism-based; conditions: in vivo; procedure, shortened: as §1
# [12] = Drug concentration in BALB/c mouse plasma at 10 mg/kg, ip measured upto 24 hrs by LC-MS/MS analysis; format: ADME, organism-based; procedure, shortened: as §1
# [13] = Drug concentration in BALB/c mouse plasma at 50 mg/kg, po measured upto 24 hrs by LC-MS/MS analysis; format: ADME, organism-based; procedure, shortened: as §1
# [14] = Drug concentration in BALB/c mouse brain at 10 mg/kg, ip measured upto 24 hrs by LC-MS/MS analysis; format: ADME, organism-based; conditions: read-out: Ct; procedure, shortened: as §1
# [15] = Drug concentration in BALB/c mouse brain at 50 mg/kg, po measured upto 24 hrs by LC-MS/MS analysis; format: ADME, organism-based; conditions: read-out: Ct; procedure, shortened: as §1
# [16] = Toxicity in C57BL/6 mouse assessed as tolerability at 50 mg/kg, po measured after 4 days; format: organism-based; conditions: in vivo, 96 h, time 4 day
# Procedure, shortened: (§2)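 Male and female C57BL/6 mice (3/sex/group) got a single oral gavage dose of 50, 100 or 250 mg/kg at 10 mL/kg, in 7.5% NMP, 7.5% Solutol HS-15, 25% PEG-400 and 60% RO water. Controls received vehicle. Clinical signs, body weight, percent weight gain and feed consumption were followed for 4 days, then survivors underwent euthanasia and gross pathology.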
# [17] = Toxicity in C57BL/6 mouse assessed as decrease in body weight gain at 100 mg/kg, po measured after 4 days; format: organism-based; conditions: in vivo, 96 h, time 4 day; procedure, shortened: as §2
# [18] = Toxicity in C57BL/6 mouse assessed as decrease in feed consumption at 100 mg/kg, po measured after 4 days; format: organism-based; conditions: in vivo, 96 h, time 4 day; procedure, shortened: as §2
# [19] = Toxicity in C57BL/6 mouse assessed as mortality at 250 mg/kg, po measured after 4 days; format: organism-based; conditions: in vivo, 96 h, time 4 day; procedure, shortened: as §2
# [20] = AUClast in BALB/c mouse brain at 10 mg/kg, ip measured upto 24 hrs by LC-MS/MS analysis; format: ADME, organism-based; conditions: in vivo; procedure, shortened: as §1
# [21] = AUClast in BALB/c mouse brain at 50 mg/kg, po measured upto 24 hrs by LC-MS/MS analysis; format: ADME, organism-based; conditions: in vivo; procedure, shortened: as §1
# [22] = Tmax in BALB/c mouse plasma at 10 mg/kg, ip measured upto 24 hrs by LC-MS/MS analysis; format: ADME, organism-based; conditions: in vivo; procedure, shortened: as §1
# [23] = Tmax in BALB/c mouse plasma at 50 mg/kg, po measured upto 24 hrs by LC-MS/MS analysis; format: ADME, organism-based; conditions: in vivo; procedure, shortened: as §1
# [24] = Cmax in BALB/c mouse plasma at 50 mg/kg, po measured upto 24 hrs by LC-MS/MS analysis; format: ADME, organism-based; conditions: in vivo; procedure, shortened: as §1
# [25] = Tmax in BALB/c mouse brain at 10 mg/kg, ip measured upto 24 hrs by LC-MS/MS analysis; format: ADME, organism-based; conditions: in vivo; procedure, shortened: as §1
# [26] = Tmax in BALB/c mouse brain at 50 mg/kg, po measured upto 24 hrs by LC-MS/MS analysis; format: ADME, organism-based; conditions: in vivo; procedure, shortened: as §1
# [27] = Cmax in BALB/c mouse brain at 50 mg/kg, po measured upto 24 hrs by LC-MS/MS analysis; format: ADME, organism-based; conditions: in vivo; procedure, shortened: as §1
smiles,measurement,setting,value
CCC(CC)COC(=O)[C@H](C)N[P@](=O)(OC[C@H]1O[C@@](C#N)(c2ccc3c(N)ncnn23)[C@H](O)[C@@H]1O)Oc1ccccc1,EC50,Ebolavirus [1],0.14 µM
O=C(NCCc1ccccc1)c1ccc(-c2cccc(OC3CCNCC3)c2)s1,EC50,Ebolavirus [2],5.3 µM
O=C(Nc1ccccc1)c1ccc(-c2cccc(OC3CCNCC3)c2)s1,selectivity ratio,[3],4.7
same,selectivity ratio,[4],113
Nc1ncnc2c([C@@H]3N[C@H](CO)[C@@H](O)[C@H]3O)c[nH]c12,EC50,Ebolavirus [5],11.8 µM
NC(=O)c1nc(F)c[nH]c1=O,CC50,[6],> 1000 µM
same,selectivity ratio,[7],14.9
CC(C)C(=O)OC[C@H]1O[C@@](C#N)(c2ccc3c(N)ncnn23)[C@H](O)[C@@H]1O [OBELDESIVIR],EC50,Ebolavirus [8],4.16 µM
CN(C)CCOc1ccc(/C(=C(/CCCl)c2ccccc2)c2ccccc2)cc1 [TOREMIFENE],IC50,Ebolavirus [9],0.162 µM
O=C(Nc1ccccc1)c1ccc(-c2ccc(OC3CCNCC3)cc2)s1,AUClast,[10],2973.11 ng·h/mL
same,AUClast,[11],8610.24 ng·h/mL
same,concentration at 24 h,[12],2740 nM
same,concentration at 24 h,[13],2040 nM
same,concentration at 24 h,[14],4430 nM
same,concentration at 24 h,[15],14800 nM
same,Activity,[16],Non-Toxic
same,Activity,[17],Toxic
same,Activity,[18],Toxic
same,Activity,[19],Toxic
same,AUClast,[20],25429.34 ng·h/mL
same,AUClast,[21],97086.13 ng·h/mL
O=C(Nc1ccccc1)c1ccc(-c2ccccc2OC2CCNCC2)s1,Tmax,[22],0.25 h
same,Tmax,[23],1 h
same,Cmax,[24],112.31 ng/mL
same,AUClast,[10],271.74 ng·h/mL
same,AUClast,[11],541.78 ng·h/mL
same,concentration at 24 h,[12],320 nM
same,concentration at 24 h,[13],290 nM
same,concentration at 24 h,[14],330 nM
same,concentration at 24 h,[15],810 nM
same,Tmax,[25],2 h
same,Tmax,[26],6 h
same,Cmax,[27],316.7 ng/mL
same,AUClast,[20],600.09 ng·h/mL
same,AUClast,[21],3341.42 ng·h/mL
